# This is a sample that favours compounds with a hit; in the whole collection about 4.5% have one here.
# RGS4 inh: inhibitors of human RGS4; 310,000 compounds, 0.45% hits; P49798; HEK293 M3R/RGS4 inducible, Fluo-4 calcium flux; hits give high values; triggered by carbachol at its EC20; B-score at 10 µM;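 active = B-score, a plate-corrected calcium signal, over three deviations above library mean, with baseline fluorescence within five deviations of library mean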;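 also: RGS4 expression induced by doxycycline in cells with stable M3 receptor; B-score is computed from the integrated fluorescence ratio over baseline after carbachol; higher B-score means a larger calcium signal and so more RGS4 inhibition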
# RGS4 act: potentiators or activators of RGS4; HEK293 M3R/inducible RGS4, carbachol calcium flux Fluo4; hits give low values; B-score at 10 µM; 310,000 compounds, 0.92% hits; AID 463111;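 active = B-score of the integrated calcium signal more than 4 SD below the library mean, with starting fluorescence not abnormally high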;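 also: negative B-score means reduced calcium response which marks RGS4 activation or potentiation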
#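 Material: M3R-expressing HEK293 line, RGS4 induced by doxycycline | Schedule: Overnight RGS4 induction, 30 min dye load 37 °C, 20 min compound RT | Measured by: Fluo4 fluorescence kinetic imaging of calcium | Read-out: Integrated calcium ratio converted to B score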
# MrgX1 antag: blocks BAM8-22 activation of human MrgX1 receptor; Q96LB2; MRGX1-HEK293 calcium flux, Fluo-4, BAM8-22 antagonism; hits give low values; B-score at 10 µM; 310,000 compounds, 1.3% hits; AID 588676;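 active = calcium-response B-score plate-corrected more than 3 library SD below zero, starting fluorescence within 5 deviations, no agonist response on first addition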;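 also: peak minus trough fluorescence over baseline after final BAM8-22 challenge near maximal dose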
# Target sequence (Q96LB2 whole entry, looked up): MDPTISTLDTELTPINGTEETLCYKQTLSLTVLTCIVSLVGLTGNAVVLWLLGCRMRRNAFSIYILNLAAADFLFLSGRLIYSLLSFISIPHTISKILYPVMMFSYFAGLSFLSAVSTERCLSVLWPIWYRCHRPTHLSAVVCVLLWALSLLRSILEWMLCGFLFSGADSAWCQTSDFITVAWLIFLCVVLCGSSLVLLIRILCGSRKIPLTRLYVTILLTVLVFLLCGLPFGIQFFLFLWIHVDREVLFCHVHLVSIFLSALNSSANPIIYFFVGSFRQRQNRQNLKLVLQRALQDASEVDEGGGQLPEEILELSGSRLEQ
# PHOSPHO1 block: inhibitors of human PHOSPHO1 phosphatase | Q8TCT1 | inhibition, % at 13.3 µM | AID 1565 | 290,000 compounds, 1.1% hits | recombinant PHOSPHO1, absorbance phosphatase assay; in the data active = inhibition above about 60%
# Target sequence (Q8TCT1 whole entry, looked up): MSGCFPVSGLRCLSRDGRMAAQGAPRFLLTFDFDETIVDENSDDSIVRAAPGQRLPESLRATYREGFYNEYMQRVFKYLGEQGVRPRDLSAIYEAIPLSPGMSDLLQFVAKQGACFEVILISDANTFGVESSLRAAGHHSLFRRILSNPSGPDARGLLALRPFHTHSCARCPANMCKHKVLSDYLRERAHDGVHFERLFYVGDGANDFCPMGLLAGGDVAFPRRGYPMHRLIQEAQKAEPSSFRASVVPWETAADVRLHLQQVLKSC
# MrgX1 PAM: human MrgX1 positive allosteric modulation, primary screen. MrgX1-HEK293, Fluo-4 calcium flux, FDSS; hits give high values. B-score at 10 µM. 310,000 compounds, 0.63% hits. AID 588675;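 active = plate-corrected calcium response at least 3 library SD above typical, normal starting fluorescence, not activating the receptor alone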;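 also: compound read alongside a low EC10 to EC30 dose of BAM8-22 agonist; peak minus trough fluorescence over baseline measured at the second addition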
# MrgX1 ag: activates human MrgX1 receptor signaling. 310,000 compounds, 0.44% hits. MrgX1-HEK293 cells, Fluo-4 calcium fluorescence, agonist mode; hits give high values. B-score at 10 µM. Q96LB2;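 active = calcium response B-score plate-corrected fluorescence ratio at least 3 library SD, with starting fluorescence B-score inside 5 SD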
#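 Material: MrgX1-expressing HEK293 cells; input: 15,000 cells per well; doses: test compound given as first of three sequential additions; schedule: overnight plating before 1 h dye loading; technique: Fluo-4 NW calcium-flux fluorescence, kinetic read; evaluation: baseline-normalised fluorescence change ratio, B-scored; control set: plate-wise positive and negative controls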
# Active calls of the source: *; i = inactive; . = not tested or not shown.
SMILES,RGS4 inh,RGS4 act,MrgX1 antag,PHOSPHO1 block,MrgX1 PAM,MrgX1 ag
Cc1ccc(C)c(S(=O)(=O)N2CCN(C(=O)Cc3ccccc3)CC2)c1,i,i,i,.,i,i
COc1ccccc1-n1c(-c2ccc(NS(C)(=O)=O)cc2)n[nH]c1=S,i,i,i,88*,i,i
c1csc(-c2nn3c(Cn4nnc5ccccc54)nnc3s2)c1,i,i,i,-3,i,i
COc1ccc(Cl)cc1NC(=O)COC(=O)CCCN1C(=O)c2ccccc2C1=O,i,i,i,-5,i,i
Cc1cccc(C)c1OCC(=O)Nc1ccc(N2CCOCC2)cc1,i,i,i,44,i,i
COc1ccc(C(=O)Nc2c(N)nc(SCC(=O)Nc3ccc(NC(C)=O)cc3)[nH]c2=O)cc1,i,i,-4.9*,29,i,i
Cc1ccnc(NS(=O)(=O)c2ccc(NC(=O)C(C)(C)C)cc2)n1,i,i,i,19,i,i
COc1ccc(CCN(Cc2cc3cc(C)cc(C)c3nc2Cl)C(=O)C2CC2)cc1,i,-7.2*,i,-7,i,i
COc1ccc(NC(=O)CSCC(=O)NCc2ccco2)cc1,i,i,i,.,i,i
Clc1ccc(COc2cccc(CNCc3ccncc3)c2)cc1,i,i,i,59,i,i
CC(C)Cc1ccc(C(C)C(N)=NCCc2ccccc2)cc1 (stereo not drawn),i,-7.1*,i,1,i,i
Cc1nc(N2CCN(c3ccccn3)CC2)c2c(C)c(C(=O)Nc3ccc(F)cc3Cl)sc2n1,i,-7.4*,i,28,i,i
O=C(CN1C(=O)c2cccnc2Oc2ccc(Cl)cc21)Nc1ccccc1F,i,i,i,-4,i,i
O=C(NCC1CC1)c1onc(CSc2ccncc2)c1C(=O)NCC1CC1,i,i,i,26,i,i
COc1ccc(C2C(C(C)=O)=C(C)N=c3s/c(=C\c4ccc5c(c4)OCO5)c(=O)n32)c(OC)c1 (stereo not drawn),i,i,i,.,i,i
CCn1c(SCC(=O)c2cc(C)n(CC3CCCO3)c2C)nc2ccccc21 (stereo not drawn),i,i,i,73*,i,i
CCOC(=O)c1sc(N)c(C(=O)Nc2ccccc2)c1C,i,i,i,20,i,i
Cc1ccc(-n2c(SCC(=O)N3CCOCC3)nc(O)cc2=O)cc1,i,i,i,56,i,i
CCC1C(=O)NCCN1C(=O)c1cccc(OC2CCN(S(=O)(=O)N(C)C)CC2)c1 (stereo not drawn),i,i,i,64*,i,i
CC(=O)Nc1ccc(NC(=O)C/C(C)=N/NC(=O)COc2cc(C)c(Br)cc2Br)cc1,i,i,i,-8,i,i
c1ccc(-n2nnc3c(N4CCOCC4)ncnc32)cc1,i,i,i,68*,i,i
CCCCn1nnnc1SCC(=O)NNC(=O)C1CCCCC1,i,i,-5.1*,34,i,i
CC(C)n1nc(C(=O)Nc2nc3ccccc3[nH]2)c2ccccc2c1=O,i,-9.5*,i,20,i,i
Cc1ccc(C(=O)COC(=O)C2CC3CCCC(C2)C3=O)cc1[N+](=O)[O-] (stereo not drawn),i,i,-5.6*,.,i,i
CCN(CC)S(=O)(=O)c1cccc(-c2n[nH]c(=S)n2/N=C/c2ccc(OC(F)F)cc2)c1,i,i,i,-8,i,i
SMILES,RGS4 inh,RGS4 act,MrgX1 antag,PHOSPHO1 block,MrgX1 PAM,MrgX1 ag
COc1ccc(C2=CC(c3sccc3C)n3nnnc3N2)cc1 (stereo not drawn),i,i,i,40,i,i
CS(=O)(=O)N(CC(=O)O)Cc1cccc(CN(CC(=O)O)S(C)(=O)=O)c1,i,i,i,4,i,i
CC(C)CC(=O)NC(NC(=S)Nc1sc2c(c1C#N)CCCC2)C(Cl)(Cl)Cl (stereo not drawn),i,i,-4.5*,-45,i,i
COc1ccc(S(=O)(=O)O/N=C2\CCCc3ccccc32)cc1,i,i,-4.7*,19,i,i
O=C(COc1coc(CN2CCCc3ccccc32)cc1=O)Nc1ccccc1,i,i,i,.,i,i
CC1Sc2ccc(C(=O)Nc3ncccc3O)cc2NC1=O (stereo not drawn),i,i,i,.,i,i
O=C(c1ccc(Cl)c(S(=O)(=O)N2CCCC2)c1)N1CCN(c2ccccc2)CC1,i,i,i,34,i,i
CCOC(=O)c1nc(S(C)(=O)=O)ncc1Cl,i,i,i,6,i,43*
Nn1c(Cc2cccc3ccccc23)nnc1SCn1nnc2ccccc2c1=O,i,i,i,87*,i,i
CC(=O)NCc1nnc2c3ccccc3c(-c3ccccc3)nn12,i,i,i,61*,i,i
O=C(CNC(=O)c1cccs1)N=Nc1c(O)[nH]c2ccc([N+](=O)[O-])cc12,i,i,i,28,i,i
CC(Oc1ccc(Cl)cc1Cl)C(=O)Nc1ccc(S(=O)(=O)Nc2cnc3ccccc3n2)cc1 (stereo not drawn),i,i,i,-25,i,i
N#Cc1ccc(Oc2ccc(S(=O)(=O)N3CCOCC3)cn2)cc1,i,i,i,.,i,i
O=C(COC(=O)c1cc(Br)ccc1O)NC1CCCCCC1,i,i,i,.,i,i
O=C(/C=C/c1ccccc1)Nc1ccc2c(c1)OCCO2,i,i,-4.6*,6,i,i
CCOc1ccc(C(CC(=O)O)NC(=O)COc2ccccc2)cc1OC (stereo not drawn),i,i,-5.8*,-30,i,i
O=C1ON=C(c2ccc(Cl)cc2)/C1=C/c1ccc(O)cc1,i,i,i,5,i,34*
CCCCn1c(N)c(N(CCOC)C(=O)COC(=O)COc2c(C)cccc2C)c(=O)[nH]c1=O,i,i,i,.,i,i
O=C1OCCC1Sc1nc2cc(Cl)ccc2n1Cc1ccccc1 (stereo not drawn),i,i,i,89*,i,i
O=S(=O)(N/N=C1/CC(c2ccccc2)Oc2ccccc21)c1ccc(Br)cc1 (stereo not drawn),i,i,-6.7*,6,i,i
Cc1cc(C(=O)NNS(=O)(=O)c2ccc(C(C)(C)C)cc2)nn1C(C)(C)C,i,i,i,20,9.8*,i

# Compound activity as filed in PubChem.
